# How the values were obtained:
# [1] = system: γ-globin mRNA expression in the K562 human myelogenous leukemia cell line; experiment: γ-globin mRNA expression in K562 cells by RT-qPCR; format: cell-based; conditions: K562, concentration not printed (at or near LSD1 IC50)
# [2] = system: γ-globin mRNA expression in human CD34+ erythroid progenitor cells; experiment: γ-globin mRNA expression in CD34+ erythroid progenitor cells by RT-qPCR; format: cell-based
# [3] = system: β-globin mRNA expression in human CD34+ erythroid progenitor cells; experiment: β-globin mRNA expression in CD34+ erythroid progenitor cells by RT-qPCR; format: cell-based; conditions: for Fold increase in β-globin mRNA: concentration not given
# Townes SS mice = experiment: HbF induction in Townes SS mice; format: in vivo, mouse; conditions: 10 mg/kg, 2 weeks of treatment
# How it was run: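 Townes SS mice were dosed at 10 mg/kg for 2 weeks (route not specified). F-cells and F-reticulocytes were counted by flow cytometry on 5–10 μL of tail-vein blood. γ-Globin was measured by HPLC against each animal's pretreatment baseline. Each value is the mean of three animals + SEM.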
# recombinant LSD1/CoREST = recombinant LSD1/CoREST (Homo sapiens, UniProt O60341); conditions: IC50 ND; cited from earlier work
# spermine oxidase (SMOX) = conditions: cited from earlier work
# [4] = system: K562 human myelogenous leukemia cells; experiment: MTS cell viability assay in K562 cells; format: cell-based; conditions: 72 h
# How it was run: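 K562 cells were grown in IMDM with 10% FBS and 5% penicillin/streptomycin at 37 °C in 5% CO2. They were seeded at 2000 cells/well, left overnight, then given fresh medium containing the test compound for 72 h. MTS was added for 2 h, with absorbance read at 490 nm against a 690 nm reference. % cell death = (control − sample)/control × 100. IC50 came from dose-response curves, using triplicates from a single experiment ± SEM.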
# erythroid cells = conditions: cited from earlier work
compound,measurement,setting,value
Hemin,Fold increase in γ-globin mRNA expression,[1],2.4 fold
same,"Increase in γ-globin mRNA (in words, compared with K562)",[2],analogous to levels observed in the K562 line
same,Fold increase in β-globin mRNA,[3],1.4 fold
"NC(=O)NO [HU, hydroxyurea]",Fold increase in γ-globin mRNA expression,[1],2.3 fold
same,"Increase in γ-globin mRNA (in words, compared with K562)",[2],analogous to levels observed in the K562 line
same,Fold increase in β-globin mRNA,[3],no effect
c1ccc([C@@H]2C[C@H]2NC2CCNCC2)cc1 [compound 2],Effect on β-globin mRNA levels (in words),[3]; both 20 and 50 nM,marked decrease
Nc1n[nH]c(NCc2ccccc2Oc2ccc(-c3ccccc3)cc2)n1 [compound 8],Increase in HbF-containing erythrocytes (F-cells),"Townes SS mice; Townes SS mice, flow cytometry",significant increases
same,Increase in γ-globin (HbF content) by HPLC relative to baseline/pretreatment,Townes SS mice; Townes mouse,87%
same,LSD1 % inhibition at 10 μM,recombinant LSD1/CoREST,ND (50.0% inhibition at 10 μM)[52]
same,Inhibition of spermine oxidase (SMOX) (in words),spermine oxidase (SMOX),inhibit
"N[C@@H]1C[C@H]1c1ccccc1 (racemic) [Tranylcypromine, tranylcypromine]",Cytotoxicity in K562 cells (in words),[4],minimal cytotoxicity
same,Induction of HbF in erythroid cells (in words),erythroid cells,dose-dependent induction

# Reference: PMC7315572 (ACS Omega, 2020)
